Like-named read-outs stand apart in the source and are kept apart here. Each block holds one molecule with its values, some of them ahead of it.
Key:
LRP6 E1 = molecular target: T1, LRP6 E1 (Homo sapiens, UniProt O75581); assay: SPR binding to immobilized LRP6 E1 domain
T1 sequence (O75581 20-326): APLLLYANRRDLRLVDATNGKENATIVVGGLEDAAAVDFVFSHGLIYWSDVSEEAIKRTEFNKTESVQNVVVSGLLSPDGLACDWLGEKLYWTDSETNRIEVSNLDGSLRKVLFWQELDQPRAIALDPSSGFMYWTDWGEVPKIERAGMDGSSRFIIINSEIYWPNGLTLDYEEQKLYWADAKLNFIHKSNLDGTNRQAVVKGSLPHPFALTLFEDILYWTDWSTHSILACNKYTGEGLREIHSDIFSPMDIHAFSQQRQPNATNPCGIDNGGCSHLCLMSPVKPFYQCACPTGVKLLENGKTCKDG

LRP6 E1-E2 = assay: SPR binding to immobilized LRP6 E1-E2; set-up: species or system human
[1] = molecular target: LRP6 E1-E2 domains (human); assay: SPR
[2] = molecular target: LRP6 E3-E4 domains (human); assay: SPR
LRP6 E3-E4 = assay: SPR binding to immobilized LRP6 E3-E4; set-up: species or system human
[3] = system: Wnt1/sFRP-1 binding to LRP6-E1-E2; assay: SPR competition with Wnt1/sFRP-1 for LRP6-E1-E2; set-up: species or system human; settings: surface coated with LRP6-E1-E2 and saturated with competitor
Summary of the method: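 The SPR surface was coated with LRP6-E1-E2, then saturated with competitor or given buffer only. Wnt1/sFRP-1 (purified recombinant complex), competitor, or a mixture of the two was injected immediately afterward. Wnt1/sFRP-1 binding signal with or without competitor was inspected manually.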

MC3T3-E1 cells = assay: Osteogenic differentiation of MC3T3-E1 cells; assay type: cell-based, murine; settings: MC3T3-E1 in om+ medium, 21 d; 5 µM Lr-EET-3.5, 1 µg SOST, 1 µM FabYW210 and FabYW211; four independent assays
Summary of the method: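 MC3T3-E1 cells were grown in differentiation medium (50 µg/mL ascorbate-2-phosphate, 10 mM β-glycerophosphate) or in control medium without these factors, plus LRP6-binding reagents (Fabs 1 µM, test compound 5 µM). Mineralized nodules were stained with alizarin red S at 21 d, and nodule area above the control-medium background was quantified. Bglap mRNA was measured by qRT-PCR after 1 wk. Values are means of four independent assays, with SD and one-way ANOVA.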

LRP6 E2 = settings: read-out: KD, binding to E2 alone; previously reported; cited from earlier work
[4] = system: AT2 cells in alveolospheres; assay type: cell-based, mouse; settings: LGK974 alone, 2 wk
[5] = molecular target: LRP6 E1-E2 domains (human); assay: SPR; remark: listed apart in the source
[6] = molecular target: T2, full-length extracellular domain of LRP6 (E1-E4) (human, UniProt O75581 20-1370); assay: SPR
T2 sequence: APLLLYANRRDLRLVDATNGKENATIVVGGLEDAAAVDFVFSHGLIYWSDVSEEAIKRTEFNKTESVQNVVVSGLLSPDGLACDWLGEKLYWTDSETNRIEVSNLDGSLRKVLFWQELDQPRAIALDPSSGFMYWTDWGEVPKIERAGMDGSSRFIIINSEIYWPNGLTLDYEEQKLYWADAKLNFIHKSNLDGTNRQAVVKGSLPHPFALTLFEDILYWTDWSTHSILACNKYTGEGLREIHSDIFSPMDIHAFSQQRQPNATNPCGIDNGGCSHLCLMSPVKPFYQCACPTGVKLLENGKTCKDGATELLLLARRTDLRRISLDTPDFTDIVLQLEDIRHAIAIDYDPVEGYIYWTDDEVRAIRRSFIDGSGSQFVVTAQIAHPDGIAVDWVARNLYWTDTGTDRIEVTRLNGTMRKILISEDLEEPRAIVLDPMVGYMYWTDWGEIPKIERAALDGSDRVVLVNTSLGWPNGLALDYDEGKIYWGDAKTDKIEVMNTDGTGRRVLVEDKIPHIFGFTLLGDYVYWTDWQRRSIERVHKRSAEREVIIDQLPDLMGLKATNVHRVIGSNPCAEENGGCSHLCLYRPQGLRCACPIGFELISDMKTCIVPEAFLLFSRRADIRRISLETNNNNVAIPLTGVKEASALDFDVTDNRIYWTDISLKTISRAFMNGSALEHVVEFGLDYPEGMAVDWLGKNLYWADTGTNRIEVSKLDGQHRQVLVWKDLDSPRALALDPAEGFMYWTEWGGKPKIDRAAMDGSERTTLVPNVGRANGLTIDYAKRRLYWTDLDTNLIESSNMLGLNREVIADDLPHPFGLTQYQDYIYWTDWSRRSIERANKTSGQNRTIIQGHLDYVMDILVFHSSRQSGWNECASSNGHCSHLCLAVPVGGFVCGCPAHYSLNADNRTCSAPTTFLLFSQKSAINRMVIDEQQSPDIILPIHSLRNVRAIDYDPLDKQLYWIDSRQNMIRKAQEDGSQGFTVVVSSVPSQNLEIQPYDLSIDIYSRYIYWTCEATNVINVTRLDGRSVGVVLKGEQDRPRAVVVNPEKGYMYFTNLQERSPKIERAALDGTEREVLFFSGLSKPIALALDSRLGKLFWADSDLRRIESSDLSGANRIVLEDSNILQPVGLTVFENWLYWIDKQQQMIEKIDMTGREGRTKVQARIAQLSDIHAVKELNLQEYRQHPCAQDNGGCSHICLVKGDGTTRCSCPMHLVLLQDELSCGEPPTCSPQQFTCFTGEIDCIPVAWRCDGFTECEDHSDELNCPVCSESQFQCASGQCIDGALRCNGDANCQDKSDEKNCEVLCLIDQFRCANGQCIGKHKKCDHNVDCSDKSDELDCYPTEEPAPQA

binding to E1 alone on addition of Lr-EET-3.5 (LRP6 E1; SPR competition, 500 nM Lr-EET-3.5): completely blocked
KD, E3-E4 (LRP6 E3-E4; two state model): no interaction detected
effect on binding of WNT1/sFRP-1 to LRP6 [3]: antagonistic effect
Molecule: SOST: natural Wnt inhibitor sclerostin
inhibition of matrix mineralization (alizarin red-S staining) (MC3T3-E1 cells): comparable
Kd (LRP6 E2): 1300 nM

Kd [5]: 3.4 nM
Kd [6]: 6 nM
Kd (LRP6 E1-E2; read-out: KD, E1-E2, Wnt1/sFRP-1 as analyte, 1:1 binding model): 3.4 nM
interaction with E3-E4 (LRP6 E3-E4; Wnt1/sFRP-1 as analyte): no interaction detected
B1: WNT1/secreted frizzled related protein 1 (sFRP-1) complex (complex)
chain 1: ANSSGRWWGIVNVASSTNLLTDSKSLQLVLEPSLQLLSRKQRRLIRQNPGILHSVSGGLQSAVRECKWQFRNRRWNCPTAPGPHLFGKIVNRGCRETAFIFAITSAGVTHSVARSCSEGSIESCTCDYRRRGPGGPDWHWGGCSDNIDFGRLFGREFVDSGEKGRDLRFLMNLHNNEAGRTTVFSEMRQECKCHGMSGSCTVRTCWMRLPTLRAVGDVLRDRFDGASRVLYGNRGSNRASRAELLRLEPEDPAHKPPSPHDLVYFEKSPNFCTYSGRLGTAGTAGRACNSSSPALDGCELLCCGRGHRTRTQRVTERCNCTFHWCCHVSCRNCTHTRVLHECL
chain 2: SEYDYVSFQSDIGPYQSGRFYTKPPQCVDIPADLRLCHNVGYKKMVLPNLLEHETMAEVKQQASSWVPLLNKNCHAGTQVFLCSLFAPVCLDRPIYPCRWLCEAVRDSCEPVMQFFGFYWPEMLKCDKFPEGDVCIAMTPPNATEASKPQGTTVCPPCDNELKSEAIIEHLCASEFALRMKIKEVKKENGDKKIVPKKKKPLKLGPIKKKDLKKLVLYLKNGADCPCHQLDNLSHHFLIMGRKVKSQYLLTAIHKWDKKNKEFKNFMKKMKNHECPTFQSVFK

Continued, molecule first:

Molecule: DKK1: natural Wnt inhibitor Dickkopf-1
KD, E1 alone (LRP6 E1; SPR, no competitor, two state model): no detectable binding
KD, E1-E2 in the presence of Lr-EET-3.5 (LRP6 E1-E2; surface saturated with 500 nM Lr-EET-3.5 and 500 nM CKP in every dilution): ablated the binding

Molecule: Dickkopf-1 (DKK1) (from UniProt O94907 32-266) (natural protein)
Kd [1]: 135 nM
Kd [2]: 43 nM

Molecule: sclerostin (SOST) (from UniProt Q9BQB4 24-213) (natural protein)
KD in the presence of Lr-EET-3.5 [1]: 47 nM
Kd [1]: 3.3 nM

Molecule: Cc1cc(-c2ncc(CC(=O)Nc3ccc(-c4cnccn4)cn3)cc2C)ccn1 [LGK974]
AT2 proliferation and formation of alveolospheres [4]: abrogated AT2 proliferation and the formation of alveolospheres

B2: sclerostin (SOST) (natural protein)
chain: QGWQAFKNDATEIIPELGEYPEPPPELENNKTMNRAENGGRPPHHPFETKDVSEYSCRELHFTRYVTDGPCRSAKPVTELVCSGQCGPARLLPNAIGRGKWWRPSGPDFRCIPDRYRAQRVQLLCPGGEAPRARKVRLVASCKCKRLTRFHNQSELKDFGTEAARPQKGRKPRPRARSAKANQAELENAY
KD in the presence of Lr-EET-3.5 [6]: 41 nM
Kd [6]: 3.8 nM

Reference: article PMC9674260 (Proceedings of the National Academy of Sciences of the …, 2022)
